Data from ChEMBL document CHEMBL4145447, “4-arylamidobenzyl substituted 5-bromomethylene-2(5H)-furanones for chronic bacterial infection” (Eur J Med Chem, 2018).
Active and inactive are the calls of the source. The rule behind the calls is not given here.

Key:
[1] = biological target: T1, Peroxisome proliferator-activated receptor gamma (Mus musculus) (UniProt P37238); experiment: Agonist activity at PPARgamma in mouse RAW264.7 cells assessed as inhibition of LPS-induced IkB-alpha phosphorylation at Ser32/36 residues at 10 uM preincubated for 1 hr followed by LPS stimulation and measured after 4 hrs in presence of PPARgamma antagonist GW9662 by Western blot analysis; format: cell-based
T1 sequence (whole entry): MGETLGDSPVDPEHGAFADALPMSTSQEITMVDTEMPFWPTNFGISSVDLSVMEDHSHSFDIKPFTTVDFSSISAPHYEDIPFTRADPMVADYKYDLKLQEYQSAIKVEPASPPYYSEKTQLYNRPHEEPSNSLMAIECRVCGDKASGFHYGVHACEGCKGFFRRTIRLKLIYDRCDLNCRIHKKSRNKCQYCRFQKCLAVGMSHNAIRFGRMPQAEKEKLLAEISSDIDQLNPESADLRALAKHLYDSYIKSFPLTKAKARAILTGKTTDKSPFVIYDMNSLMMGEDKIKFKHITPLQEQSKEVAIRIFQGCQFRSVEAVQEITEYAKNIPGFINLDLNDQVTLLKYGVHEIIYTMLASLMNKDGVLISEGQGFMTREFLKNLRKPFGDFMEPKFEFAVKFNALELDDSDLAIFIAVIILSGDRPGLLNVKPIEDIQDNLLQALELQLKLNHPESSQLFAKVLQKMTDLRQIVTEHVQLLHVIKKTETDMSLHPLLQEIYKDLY
In short: (§1)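 Western blot: RAW264.7 cells (2 × 10^6/well) pretreated 1 h with compound (10 µM), antagonist GW9662 (5 µM) where stated, then LPS 500 ng/mL for 4 h. Lysis on ice with PMSF, BCA-normalised protein on SDS gels, PVDF transfer, milk block, phospho- and total-protein primary antibodies, HRP secondary, ECL detection. Densitometry normalised to internal control; n = 3.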

[2] = biological target: T1, Peroxisome proliferator-activated receptor gamma (Mus musculus); experiment: Agonist activity at PPARgamma in mouse RAW264.7 cells assessed as inhibition of LPS-induced MAPK p38 phosphorylation at Thr180/Tyr182 residues at 10 uM preincubated for 1 hr followed by LPS stimulation and measured after 4 hrs by Western blot analysis; format: cell-based; in short: as §1
Mus musculus = experiment: Anti-inflammatory activity in LPS-induced sepsis shock mouse model assessed as survival rate at 5 mg/kg, iv pretreated daily for 5 days followed LPS treatment on day 5 at 1 hr post last dose and measured after 7 days relative to control; format: functional
In short: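 Male SPF mice, randomly grouped, dosed i.v. with compound dissolved in DMSO and diluted in physiological saline; vehicle group given a similar volume. LPS was injected on day 5, 1 h after the last administration. Survival was recorded every 12 h for 7 days after LPS, with 11 animals per group per figure legend.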

RAW264.7 [3] = experiment: Anti-inflammatory activity in mouse RAW264.7 cells assessed as inhibition of LPS-induced IL-6 production by measuring […] level at 10 uM preincubated for 2 hrs followed by LPS stimulation and measured after 12 hrs by ELISA (reference value: 175.2 +/- 10.2 pg/ml); format: functional
RAW264.7 [4] = experiment: Anti-inflammatory activity in mouse RAW264.7 cells assessed as inhibition of LPS-induced IL-6 production by measuring […] level at 10 uM preincubated for 2 hrs followed by LPS stimulation and measured after 6 hrs by ELISA (reference value: 94.6 +/- 5.9 pg/ml); format: functional
[5] = biological target: T1, Peroxisome proliferator-activated receptor gamma (Mus musculus); experiment: Agonist activity at PPARgamma in mouse RAW264.7 cells assessed as inhibition of LPS-induced ERk1/2 phosphorylation at Thr202/Tyr204 residues at 10 uM preincubated for 1 hr followed by LPS stimulation and measured after 4 hrs in presence of PPARgamma antagonist GW9662 by Western blot analysis; format: cell-based; in short: as §1
[6] = biological target: T1, Peroxisome proliferator-activated receptor gamma (Mus musculus); experiment: Agonist activity at PPARgamma in mouse RAW264.7 cells assessed as inhibition of LPS-induced IkB-alpha phosphorylation at Ser32/36 residues at 10 uM preincubated for 1 hr followed by LPS stimulation and measured after 4 hrs by Western blot analysis; format: cell-based; in short: as §1
[7] = biological target: T1, Peroxisome proliferator-activated receptor gamma (Mus musculus); experiment: Agonist activity at PPARgamma in mouse RAW264.7 cells assessed as inhibition of LPS-induced MAPK p38 phosphorylation at Thr180/Tyr182 residues at 10 uM preincubated for 1 hr followed by LPS stimulation and measured after 4 hrs in presence of PPARgamma antagonist GW9662 by Western blot analysis; format: cell-based; in short: as §1
[8] = biological target: Elastase (Pseudomonas aeruginosa (strain ATCC 15692 / PAO1 / 1C / PRS 101 / LMG12228)) (UniProt P14756); experiment: Inhibition of Pseudomonas aeruginosa PAO1 GFP-fused quorum sensing lasB at 10 uM measured every 15 mins up to 12 hrs by GFP reporter gene assay relative to control
In short: (§2)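 GFP reporter strains of P. aeruginosa PAO1 (lasB-, rhlA- or pqsA-promoter fused to unstable gfp(ASV)) grown overnight in LB at 37 °C, 200 rpm, 18 h, then diluted 1:100. Culture mixed 1:1 with compound diluted in LB from 10 mM DMSO stock (0.1% DMSO final). Fluorescence (ex 485/em 528 nm) read every 15 min at 37 °C for ≥12 h.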

[9] = Cytotoxicity against mouse RAW264.7 cells assessed as cell viability at 10 uM after 48 hrs by MTT assay relative to control; format: cell-based; details: read-out: Activity
In short: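 MTT viability: RAW264.7 cells (4 × 10^4/well) in DMEM + 10% FBS exposed to compounds diluted in DMEM for 48 h. MTT 0.5 mg/mL added for 4 h in the dark, formazan dissolved in DMSO, read at 570 nm. Viability = treated/medium-only control × 100; three independent experiments.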

[10] = biological target: T2, Anthranilate--CoA ligase (Pseudomonas aeruginosa (strain ATCC 15692 / DSM 22644 / CIP 104116 /JCM 14847 / LMG 12228 / 1C / PRS 101 / PAO1)) (UniProt Q9I4X3); experiment: Inhibition of Pseudomonas aeruginosa PAO1 GFP-fused quorum sensing pqsA at 5 to 100 uM measured every 15 mins up to 12 hrs by GFP reporter gene assay; in short: as §2
T2 sequence (whole entry): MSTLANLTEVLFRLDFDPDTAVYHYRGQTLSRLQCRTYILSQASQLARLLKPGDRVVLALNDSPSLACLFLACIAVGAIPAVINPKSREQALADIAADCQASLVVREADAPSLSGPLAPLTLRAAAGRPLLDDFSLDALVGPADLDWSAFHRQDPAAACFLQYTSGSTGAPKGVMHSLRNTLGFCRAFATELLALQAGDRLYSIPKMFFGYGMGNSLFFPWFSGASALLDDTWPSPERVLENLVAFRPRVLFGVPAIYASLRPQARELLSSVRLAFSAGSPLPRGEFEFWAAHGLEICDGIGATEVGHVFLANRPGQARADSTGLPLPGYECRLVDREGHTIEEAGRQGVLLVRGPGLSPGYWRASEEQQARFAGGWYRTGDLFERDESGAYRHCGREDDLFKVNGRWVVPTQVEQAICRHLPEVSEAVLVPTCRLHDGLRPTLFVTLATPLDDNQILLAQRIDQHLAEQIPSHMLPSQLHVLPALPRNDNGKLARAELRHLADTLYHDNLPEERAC

Elastase (Pseudomonas aeruginosa (strain ATCC 15692 / PAO1 / 1C / PRS 101 / LMG12228)), sequence (P14756 198-498 limits assumed): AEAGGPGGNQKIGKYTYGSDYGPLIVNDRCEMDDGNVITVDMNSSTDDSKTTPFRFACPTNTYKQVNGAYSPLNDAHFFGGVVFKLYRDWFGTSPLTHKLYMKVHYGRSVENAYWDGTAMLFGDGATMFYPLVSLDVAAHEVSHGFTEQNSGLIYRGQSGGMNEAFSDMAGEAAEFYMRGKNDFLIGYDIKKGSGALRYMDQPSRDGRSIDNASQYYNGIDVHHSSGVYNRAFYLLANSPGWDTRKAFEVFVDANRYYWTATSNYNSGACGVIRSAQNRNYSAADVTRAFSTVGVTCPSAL

Row | inhibition [10] | Structure (SMILES) | inhibition [1] | inhibition [2] | survival at 5 mg/kg (Mus musculus) [%] | Activity (RAW264.7 [3]) [pg/mL] | Activity (RAW264.7 [4]) [pg/mL] | inhibition [5] | inhibition [6] | inhibition [7] | inhibition [8] [%] | viability at 48 h, 10 µM [9] [%]
1 | – | O=C(Cc1ccc(F)cc1)Nc1ccc(CC2=CC(=O)OC2=CBr)cc1 | inactive | Active | 36.5 | 66.3 | 17 | inactive | Active | inactive | 15.2 | 97
2 | inactive | O=C(C=Cc1ccccc1)Nc1ccc(CC2=CC(=O)O/C2=C/Br)cc1 | inactive | Active | – | 75.3 | 19.6 | inactive | Active | inactive | 11.8 | 104
